In ChEMBL document CHEMBL5712906, “Discovery of a novel long noncoding RNA overlapping the LCK gene that regulates prostate cancer cell growth” (2019):
Activity calls are given as the source filed them. The calls are words filed in the database; no cut-off is given here.

Legend:
LNCaP = experiment: Reduction in R1881-induced increase in LCK 3'-UTR expression in human LNCaP cells at 10 uM measured after 24 hrs by qPCR analysis; format: functional, cell-based
In short: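 Cells seeded for 48 h, then exposed to 1 nM R1881 with or without 10 μM enzalutamide. RNA harvested 24 h after treatment. LCK transcript measured by qPCR with primers in the 3′UTR. n = 3.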

[1] = biological target: Histone acetyltransferase p300 (Homo sapiens) (UniProt Q09472); experiment: Inhibition of p300 in human LNCaP cells assessed as effect on HULLK expression at 0.3 uM measured after 24 hrs by qpCR analysis; format: cell-based
In short: (§1)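 Cells seeded 48 h in their usual growth medium, then given 1 nM R1881 with or without 0.3 μM inhibitor. RNA harvested 24 h after treatment; transcripts quantified by qPCR. HULLK measured with two independent LCK primer pairs (exon 13 or 3′UTR). PSA and TMPRSS2 transcripts serve as checks that p300 inhibition worked. n = 3.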

[2] = biological target: Histone acetyltransferase p300 (Homo sapiens) (UniProt Q09472); experiment: Inhibition of p300 in human LNCaP C4-2 cells assessed as effect on HULLK expression at 0.3 uM measured after 24 hrs by qpCR analysis; format: cell-based; in short: as §1
[3] = biological target: Histone acetyltransferase p300 (Homo sapiens) (UniProt Q09472); experiment: Inhibition of p300 in human LNCaP cells assessed as reduction in R1881-induced increase in HULLK expression at 0.3 uM measured after 24 hrs by qPCR analysis; format: cell-based; in short: as §1
[4] = biological target: Histone acetyltransferase p300 (Homo sapiens) (UniProt Q09472); experiment: Inhibition of p300 in human LNCaP C4-2 cells assessed as reduction in R1881-induced increase in HULLK expression at 0.3 uM measured after 24 hrs by qPCR analysis; format: cell-based; in short: as §1
[5] = biological target: Histone acetyltransferase p300 (Homo sapiens) (UniProt Q09472); experiment: Inhibition of p300 in human LNCaP cells assessed as reduction in R1881-induced increase in PSA expression at 0.3 uM measured after 24 hrs by qPCR analysis; format: cell-based; in short: as §1
[6] = biological target: Histone acetyltransferase p300 (Homo sapiens) (UniProt Q09472); experiment: Inhibition of p300 in human LNCaP C4-2 cells assessed as reduction in R1881-induced increase in PSA expression at 0.3 uM measured after 24 hrs by qPCR analysis; format: cell-based; in short: as §1
[7] = biological target: Histone acetyltransferase p300 (Homo sapiens) (UniProt Q09472); experiment: Inhibition of p300 in human LNCaP cells assessed as reduction in R1881-induced increase in TMPRSS2 expression at 0.3 uM measured after 24 hrs by qPCR analysis; format: cell-based; in short: as §1
[8] = biological target: Histone acetyltransferase p300 (Homo sapiens) (UniProt Q09472); experiment: Inhibition of p300 in human LNCaP C4-2 cells assessed as reduction in R1881-induced increase in TMPRSS2 expression at 0.3 uM measured after 24 hrs by qPCR analysis; format: cell-based; in short: as §1

Sequence of Histone acetyltransferase p300 (Homo sapiens) (Q09472 whole entry): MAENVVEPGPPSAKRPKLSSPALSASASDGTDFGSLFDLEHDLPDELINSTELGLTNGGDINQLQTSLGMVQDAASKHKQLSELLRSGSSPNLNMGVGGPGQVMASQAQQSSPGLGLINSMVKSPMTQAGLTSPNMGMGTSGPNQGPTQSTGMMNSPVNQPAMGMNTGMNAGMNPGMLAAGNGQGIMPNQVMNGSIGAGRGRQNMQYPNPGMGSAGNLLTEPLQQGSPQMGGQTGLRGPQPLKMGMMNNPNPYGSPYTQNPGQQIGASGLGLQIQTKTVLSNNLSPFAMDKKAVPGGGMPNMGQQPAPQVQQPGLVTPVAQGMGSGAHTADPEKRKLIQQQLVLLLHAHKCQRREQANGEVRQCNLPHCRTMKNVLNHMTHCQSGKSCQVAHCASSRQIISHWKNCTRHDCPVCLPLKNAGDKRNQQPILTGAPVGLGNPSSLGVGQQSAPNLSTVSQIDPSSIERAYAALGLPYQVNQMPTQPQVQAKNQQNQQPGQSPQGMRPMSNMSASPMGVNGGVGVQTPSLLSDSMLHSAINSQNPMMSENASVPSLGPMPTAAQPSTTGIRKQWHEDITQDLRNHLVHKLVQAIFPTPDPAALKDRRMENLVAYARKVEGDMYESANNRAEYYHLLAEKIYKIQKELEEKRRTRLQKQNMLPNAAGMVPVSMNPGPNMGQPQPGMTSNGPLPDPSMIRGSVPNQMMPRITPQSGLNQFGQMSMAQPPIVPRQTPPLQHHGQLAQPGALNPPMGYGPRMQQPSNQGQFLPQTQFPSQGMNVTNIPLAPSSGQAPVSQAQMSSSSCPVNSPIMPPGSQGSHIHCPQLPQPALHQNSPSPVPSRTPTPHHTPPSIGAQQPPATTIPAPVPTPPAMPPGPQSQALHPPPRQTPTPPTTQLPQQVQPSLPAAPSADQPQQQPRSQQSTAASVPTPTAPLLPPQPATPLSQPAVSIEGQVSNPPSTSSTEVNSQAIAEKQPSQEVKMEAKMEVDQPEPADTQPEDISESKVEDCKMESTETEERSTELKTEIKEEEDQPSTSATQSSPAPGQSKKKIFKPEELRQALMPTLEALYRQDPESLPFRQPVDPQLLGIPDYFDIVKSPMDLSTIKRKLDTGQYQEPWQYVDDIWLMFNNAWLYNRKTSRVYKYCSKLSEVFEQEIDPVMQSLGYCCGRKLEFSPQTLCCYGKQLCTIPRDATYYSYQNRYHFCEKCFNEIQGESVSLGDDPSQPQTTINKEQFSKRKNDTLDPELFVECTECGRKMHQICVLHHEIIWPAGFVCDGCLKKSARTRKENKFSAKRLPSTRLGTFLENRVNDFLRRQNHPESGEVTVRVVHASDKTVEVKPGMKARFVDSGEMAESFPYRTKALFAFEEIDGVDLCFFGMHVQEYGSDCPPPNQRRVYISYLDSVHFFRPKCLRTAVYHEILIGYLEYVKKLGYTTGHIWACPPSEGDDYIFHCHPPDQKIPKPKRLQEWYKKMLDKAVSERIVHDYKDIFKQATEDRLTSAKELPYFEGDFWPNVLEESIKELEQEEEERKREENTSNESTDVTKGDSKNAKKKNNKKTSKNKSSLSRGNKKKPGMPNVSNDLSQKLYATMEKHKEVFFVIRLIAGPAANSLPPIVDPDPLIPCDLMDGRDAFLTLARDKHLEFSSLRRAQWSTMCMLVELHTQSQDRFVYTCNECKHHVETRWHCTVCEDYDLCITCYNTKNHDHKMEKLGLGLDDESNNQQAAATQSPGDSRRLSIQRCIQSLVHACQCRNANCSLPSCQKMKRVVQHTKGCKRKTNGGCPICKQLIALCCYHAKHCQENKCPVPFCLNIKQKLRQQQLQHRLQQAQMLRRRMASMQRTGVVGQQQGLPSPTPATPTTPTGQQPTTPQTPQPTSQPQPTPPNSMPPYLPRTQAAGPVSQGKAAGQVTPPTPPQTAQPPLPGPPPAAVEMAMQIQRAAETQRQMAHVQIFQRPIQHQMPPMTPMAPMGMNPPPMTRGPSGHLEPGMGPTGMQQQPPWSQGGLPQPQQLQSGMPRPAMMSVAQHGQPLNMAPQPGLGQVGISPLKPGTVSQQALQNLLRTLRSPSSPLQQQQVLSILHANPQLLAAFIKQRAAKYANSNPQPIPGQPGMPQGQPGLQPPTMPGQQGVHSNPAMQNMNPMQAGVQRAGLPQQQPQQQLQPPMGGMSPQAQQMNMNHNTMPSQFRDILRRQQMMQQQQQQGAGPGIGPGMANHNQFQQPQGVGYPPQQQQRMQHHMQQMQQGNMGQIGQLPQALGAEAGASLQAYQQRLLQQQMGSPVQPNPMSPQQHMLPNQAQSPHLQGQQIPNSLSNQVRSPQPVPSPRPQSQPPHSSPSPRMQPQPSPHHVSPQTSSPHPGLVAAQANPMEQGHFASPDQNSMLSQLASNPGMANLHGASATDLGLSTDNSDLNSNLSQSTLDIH

inhibition [1]	inhibition [2]	inhibition [3]	inhibition [4]	inhibition [5]	inhibition [6]	inhibition [7]	inhibition [8]	SMILES	Activity (LNCaP)
–	–	–	–	–	–	–	–	CNC(=O)c1ccc(N2C(=S)N(c3ccc(C#N)c(C(F)(F)F)c3)C(=O)C2(C)C)cc1F	Active
inactive	inactive	Active	Active	Active	Active	Active	Active	CNC(=O)Nc1ccc2c(c1)CC[C@@]21OC(=O)N(CC(=O)N(Cc2ccc(F)cc2)[C@@H](C)C(F)(F)F)C1=O	–
